Results reported in the RNAGym collection of RNA variant scans (doi:10.1126/science.aae0568).
Fewer inactive variants are shown than the library holds.

B1: tRNA (parent)
chain: GUUCCGUUGGCGUAAUGGUAACGCGUCUCCCUCCUAAGGAGAAGACUGCGGGUUCGAGUCCCGUACGGAACG

Variants of: B1
Experiment: yeast fitness relative to wild type (ratio to wild type); higher = fitter; tRNA-Arg(CCU), competitive growth, 37 C, YPD
Outline: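 Changes in genotype frequencies gave Darwinian fitness relative to wild type. Frequencies were read by 100-nucleotide paired-end sequencing of gene amplicons before and after pooled Saccharomyces cerevisiae strains, carrying tRNA-Arg(CCU) gene variants at the native locus, were competed in YPD at 37°C for 24 hours in six replicates. A genotype was kept only with ≥ 100 starting reads, and estimates < 0.5 were set to 0.5.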

First: GUUCCGUUGGCGUAAUGGUAAGGCGUCUCCCUCCUAAGGAGAAGACUGCGGGUUCGAGUCCUGUACGGUACG [C22G C62U A69U]
Second: GUUCCGUUGGCGUAAUGGUAAGGCGUCUCCCUCCUAACGAGAAGACUGCGGGUUGGAGUCCCGUACGGAACG [C22G G38C C55G]
The yeast fitness of the first is higher: 0.591 for the first, no more than 0.5 for the second.

Going from GUUCCGUUGGCGUAAUGGUAAGCCGUACCCCCCCUAAGGAGAAGACUGCGGGUUCGAGUCCCGUACGGAACG [C22G G23C C27A U28C U32C] to GUUCCGUUGGCGUAAUGGUAAGGCGUCUCCCUCCUAAGGAGAAGACUGCGGGUUCGAGUCCCGUAUGGCACG [C22G C66U A69C], the yeast fitness rises from no more than 0.5 to 0.564.

First: GUUCCGUUGGCGUAAUGGUAAGGCGUCUCCCUCCUAAGGAGAAGACUGCGGGUUCGAGUCCCGUAUGGUACG [C22G C66U A69U]
Second: GUUCCGUUGGCGUAAUGGUAAGCCGUCUCCCUCCUAAGGAGUAGACUGCGGGUUCGAGUCCCGUACGGAACG [C22G G23C A42U]
The yeast fitness of the first is higher: 0.685 for the first, 0.573 for the second.

Compared with GUUCCGUUGGCGUAAUGGUAAGCCGUCUCCCUCCUAAGGAGACGACUGCCGGUUCGAGUCCCGUACGGAUCG [C22G G23C A43C G50C A70U], GUUCCGUUGGCGUAAUGGUAAGGCGUCUCCCUCCUAAGGAGAAGACUGCGGAUUCGAGUCCCGCACGGAACG [C22G G52A U64C] is higher in yeast fitness: 0.517 for the first, 0.537 for the second.

Compared with GUUCCGUUGGCGUAAUGGUAAGGCGUCUCCCUCCUAAGGAGAAGAUUGCGGGUUCGAGUCCCGUACGGAACG [C22G C46U], GUUCCGUUGGCGUAAUGGUAAGGCGUCUCCCUCUUAAGGAGAAGACUGCGGGUUCGAGUCCCGUACGGUACG [C22G C34U A69U] is lower in yeast fitness: 0.929 for the first, 0.573 for the second.

First: GUUCCGUUGGCGUAAUGGUAAGACGUCUCCCUCCUAAGGAGAAGACUGCGGGUUCGAGUCCCGUACGGAACG [C22G G23A]
Second: GUUCCGUUGGCGUAAUGGUAAGGCGUCUCCCUCCUAAGAAGAAGACUGCGGGUUCGAGUCCCGUACGGAGCG [C22G G39A A70G]
The yeast fitness of the first is higher: 0.644 for the first, 0.599 for the second.

First: GUUCCGUUGGCGUAAUGGUAAGGCGUCUCCCUCCUAAGGAGAAGACUGCGAGUUCGAGUUCCGUACGGAUCG [C22G G51A C60U A70U]
Second: GUUCCGUUGGCGUAAUGGUAAGGCAUCUCCCUCCUAAGGAGAAGACUGCGGGUUCGAGUCUCGUACGGAACG [C22G G25A C61U]
The yeast fitness of the first is lower: 0.637 for the first, 0.647 for the second.

Compared with GUUCCGUUGGCGUAAUGGUAAGGCGUCUCCCUCCUAAGGAGAAGACUGCGGGUUCAAGUCCCGUACGGAACG [C22G G56A], GUUCCGUUGGCGUAAUGGUAAGGCGUCUCCCUCCUAAGGAGAAGACUGCGGAUUUGAGUCCCGUACGGAACG [C22G G52A C55U] is lower in yeast fitness: 1.07 for the first, no more than 0.5 for the second.

Compared with GUUCCGUUGGCGUAAUGGUAAGGCGUCUCCCUCCUAAGGAGAAGAAUGCGGGUUCGAGUCCUAUACGGAACG [C22G C46A C62U G63A], GUUCCGUUGGCGUAAUGGUAAGGCGUCUCCCUCCUAAGGAGAAGACUGCGGCUUCGAGUCCCGUACGCAACG [C22G G52C G68C] is lower in yeast fitness: 0.651 for the first, no more than 0.5 for the second.

First: GUUCCGUUGGCGUAAUGGUAAGGCGUCUCCCUCCUAAGGAGAAGACUGCGGGUUCGAGUCGUGUACGGAACG [C22G C61G C62U]
Second: GUUCCGUUGGCGUAAUGGUAAGGCGUCUCCCUCCUAAGGAGAAGAUUGCAGGUUCGAGUCCCGUACGGAACG [C22G C46U G50A]
The yeast fitness of the first is lower: no more than 0.5 for the first, 0.719 for the second.

GUUCCGUUGGCGUAAUGGUAAGGCGUCUCCCUCCUAAGGAGAAGACUGCGGGUUCGAGUCUCGUACGAAACG [C22G C61U G68A] and GUUCCGUUGGCGUAAUGGUAAGGCGUCUCCCUCUUAAGGAGAAGAAUGCGGGUUCGAGUCCCGUACGGAACG [C22G C34U C46A] cannot be ordered by yeast fitness: no more than 0.5 for the first, no more than 0.5 for the second.

Compared with GUUCCGUUGGCGUAAUGGUAAGGCGUCUCCCUCCUAAGGAGAAGACUGCGAGUUCGAGUCCCGUACGGAACG [C22G G51A], GUUCCGUUGGCGUAAUGGUAAGGCGUCUCCCUCCUAAGGAGAAGACUGCGCGUUCGAGUCCCGUACGGAACG [C22G G51C] is lower in yeast fitness: 0.749 for the first, 0.738 for the second.

GUUCCGUUGGCGUAAUGGUAAGGCGUCUCCCUCCUAAGGAGAAGACUGCGCGUUCGAAUCCCGUACGGAACG [C22G G51C G58A] and GUUCCGUUGGCGUAAUGGUAAGGCGUCUCCCUCCUAAGGAAAAGACUGCGGGUUCGAGUCGCGUACGGAACG [C22G G41A C61G] cannot be ordered by yeast fitness: no more than 0.5 for the first, no more than 0.5 for the second.

Compared with GUUCCGUUGGCGUAAUGGUAAGGCGUCUCCCUCGUAAGGAGAAGACUGCGGGUUCGAGUCCCGUACGGAACG [C22G C34G], GUUCCGUUGGCGUAAUGGUAAGCCGUCUCCCUCCUAAGAAGAAGCCUGUGGGUUCGAGUCUCGUACGAAACG [C22G G23C G39A A45C C49U C61U G68A] is lower in yeast fitness: 0.612 for the first, no more than 0.5 for the second.

Compared with GUUCCGUUGGCGUAAUGGUAAGGCGUCUCCCUCCUAAGGAGAAGACUGCGGCUUCGACUCCCGUUCGGAACG [C22G G52C G58C A65U], GUUCCGUUGGCGUAAUGGUAAGGCGUCUCCCUCCUAAGGAGAAGACUGCGAGUUCGAGUCCCGUACGGAUCG [C22G G51A A70U] is higher in yeast fitness: 0.592 for the first, 0.665 for the second.

Going from GUUCCGUUGGCGUAAUGGUAAGGCGUCUCCCUCCUAAGGAGAAGACUGUGGGUUCAAGUCCCGUACGGAACG [C22G C49U G56A] to GUUCCGUUGGCGUAAUGGUAAGGCGUCUCCCUCCUAAGGAGAAGACUGCUGGUUCGGGUCCCGUACGGAACG [C22G G50U A57G], the yeast fitness falls from 0.797 to no more than 0.5.

First: GUUCCGUUGGCGUAAUGGUAAGGCGUCUCCCUCCUAAGGAAAAGACUGCGGGUUCGAGUCCACUACGGAACG [C22G G41A C62A G63C]
Second: GUUCCGUUGGCGUAAUGGUAAGCCGUCUCCCUCCUAAGGAGAAGACUGCCGGUUAGAGUACCGUACGGAACG [C22G G23C G50C C55A C60A]
The yeast fitness of the first is higher: 0.615 for the first, no more than 0.5 for the second.

First: GUUCCGUUGGCGUAAUGGUAAGGCGUCUCCCUCCUAAGGAGAACACUGCGGGAUCGAGUCCCGUACGGAACG [C22G G44C U53A]
Second: GUUCCGUUGGCGUAAUGGUAAGGCGUCUCCCUCCUAAGGAGAAGACUGCUGGUUCGAGUCCCGUACGGAACG [C22G G50U]
The yeast fitness of the first is lower: no more than 0.5 for the first, 0.873 for the second.

First: GUUCCGUUGGCGUAAUGGUAAGGCGUCUCCCUCCUAAGGAGAAGACUGAGGGUUCCACUACCGUACGGAACG [C22G C49A G56C G58C C60A]
Second: GUUCCGUUGGCGUAAUGGUAAGGCGUCUCCCUCCUAAGGAGAACACUGCGGGUUCGAGUUCCGUACGGAACG [C22G G44C C60U]
The yeast fitness of the first is lower: no more than 0.5 for the first, 0.762 for the second.
